Measurements as given in ChEMBL document CHEMBL3526002, “Tissue distribution and identification of radioactivity components at elimination phase after oral administration of [¹⁴C]CS-1036, an α-amylase inhibitor, to rats” (Drug Metab Dispos, 2013).

Assays:
Design in all cases: dose 5 mg/kg, dosed compound name [14C]CS-1036, route oral
Conditions in all cases: in vivo
Spleen [1] = experiment: Drug uptake in albino F344/DuCrlCrlj rat spleen assessed as ng equivalent of CS-1036 at 5 mg/kg, po after 72 hrs by liquid scintillation counting; format: ADME, organism-based
Kidney [2] = experiment: Drug uptake in albino F344/DuCrlCrlj rat kidney at 5 mg/kg, po after 336 hrs by liquid scintillation counting; format: ADME, organism-based
[3] = Drug uptake in albino F344/DuCrlCrlj rat brown fat assessed as ng equivalent of CS-1036 at 5 mg/kg, po after 4 hrs by liquid scintillation counting; format: ADME, organism-based, Brown adipose tissue
[4] = Drug uptake in albino F344/DuCrlCrlj rat urinary bladder assessed as ng equivalent of CS-1036 at 5 mg/kg, po after 72 hrs by liquid scintillation counting; format: ADME, organism-based
Adrenal gland = experiment: Drug uptake in albino F344/DuCrlCrlj rat adrenal gland assessed as ng equivalent of CS-1036 at 5 mg/kg, po after 336 hrs by liquid scintillation counting; format: ADME, organism-based
Pancreas [5] = experiment: Drug uptake in albino F344/DuCrlCrlj rat pancreas assessed as ng equivalent of CS-1036 at 5 mg/kg, po after 336 hrs by liquid scintillation counting; format: ADME, organism-based
Liver [6] = experiment: Drug uptake in albino F344/DuCrlCrlj rat liver at 5 mg/kg, po after 1 hr by liquid scintillation counting; format: ADME, organism-based
Stomach = experiment: Drug uptake in albino F344/DuCrlCrlj rat stomach assessed as ng equivalent of CS-1036 at 5 mg/kg, po after 336 hrs by liquid scintillation counting; format: ADME, organism-based
[7] = Drug uptake in albino F344/DuCrlCrlj rat urinary bladder assessed as ng equivalent of CS-1036 at 5 mg/kg, po after 1 hr by liquid scintillation counting; format: ADME, organism-based
Small intestine [8] = experiment: Drug uptake in albino F344/DuCrlCrlj rat small intestine at 5 mg/kg, po after 72 hrs by liquid scintillation counting; format: ADME, organism-based
[9] = Drug uptake in albino F344/DuCrlCrlj rat skeletal muscle assessed as ng equivalent of CS-1036 at 5 mg/kg, po after 168 hrs by liquid scintillation counting; format: ADME, organism-based, Muscle tissue
Spleen [10] = experiment: Drug uptake in albino F344/DuCrlCrlj rat spleen assessed as ng equivalent of CS-1036 at 5 mg/kg, po after 336 hrs by liquid scintillation counting; format: ADME, organism-based
Blood = experiment: Drug uptake in albino F344/DuCrlCrlj rat blood at 5 mg/kg, po after 24 hrs by liquid scintillation counting; format: ADME, organism-based
Method in brief: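 Male F344/DuCrlCrlj rats (159–167 g; n = 3 per time point) received a single oral dose of [14C]CS-1036 at 5 mg/kg. Blood was taken from the abdominal aorta at 1, 4, 8, 24, 72, 168 and 336 h. Radioactivity was counted by LSC with external-standard efficiency correction. Results were converted to ng equivalent of CS-1036/ml using specific activity and sample volume, and reported as mean + S.D.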

[11] = Drug uptake in albino F344/DuCrlCrlj rat skeletal muscle at 5 mg/kg, po after 72 hrs by liquid scintillation counting; format: ADME, organism-based, Muscle tissue
Spleen [12] = experiment: Drug uptake in albino F344/DuCrlCrlj rat spleen at 5 mg/kg, po after 1 hr by liquid scintillation counting; format: ADME, organism-based
[13] = Drug uptake in albino F344/DuCrlCrlj rat testis at 5 mg/kg, po after 4 hrs by liquid scintillation counting; format: ADME, organism-based
Aorta = experiment: Drug uptake in albino F344/DuCrlCrlj rat aorta assessed as ng equivalent of CS-1036 at 5 mg/kg, po after 168 hrs by liquid scintillation counting; format: ADME, organism-based
[14] = Drug uptake in albino F344/DuCrlCrlj rat bone marrow at 5 mg/kg, po after 1 hr by liquid scintillation counting; format: ADME, organism-based
Small intestine [15] = experiment: Drug uptake in albino F344/DuCrlCrlj rat small intestine assessed as ng equivalent of CS-1036 at 5 mg/kg, po after 336 hrs by liquid scintillation counting; format: ADME, organism-based
Kidney [16] = experiment: Drug uptake in albino F344/DuCrlCrlj rat kidney at 5 mg/kg, po after 1 hr by liquid scintillation counting; format: ADME, organism-based
Heart = experiment: Drug uptake in albino F344/DuCrlCrlj rat heart at 5 mg/kg, po after 4 hrs by liquid scintillation counting; format: ADME, organism-based
Large intestine = experiment: Drug uptake in albino F344/DuCrlCrlj rat large intestine at 5 mg/kg, po after 336 hrs by liquid scintillation counting; format: ADME, organism-based
Liver [17] = experiment: Drug uptake in albino F344/DuCrlCrlj rat liver assessed as ng equivalent of CS-1036 at 5 mg/kg, po after 1 hr by liquid scintillation counting; format: ADME, organism-based
[18] = Drug uptake in albino F344/DuCrlCrlj rat eyeball at 5 mg/kg, po after 24 hrs by liquid scintillation counting; format: ADME, organism-based
Pancreas [19] = experiment: Drug uptake in albino F344/DuCrlCrlj rat pancreas assessed as ng equivalent of CS-1036 at 5 mg/kg, po after 168 hrs by liquid scintillation counting; format: ADME, organism-based
[20] = Drug uptake in albino F344/DuCrlCrlj rat epididymis at 5 mg/kg, po after 8 hrs by liquid scintillation counting; format: ADME, organism-based
Kidney [21] = experiment: Drug uptake in albino F344/DuCrlCrlj rat kidney assessed as ng equivalent of CS-1036 at 5 mg/kg, po after 1 hr by liquid scintillation counting; format: ADME, organism-based
[22] = Drug uptake in albino F344/DuCrlCrlj rat skeletal muscle assessed as ng equivalent of CS-1036 at 5 mg/kg, po after 72 hrs by liquid scintillation counting; format: ADME, organism-based, Muscle tissue
Liver [23] = experiment: Drug uptake in albino F344/DuCrlCrlj rat liver at 5 mg/kg, po after 8 hrs by liquid scintillation counting; format: ADME, organism-based
Spleen [24] = experiment: Drug uptake in albino F344/DuCrlCrlj rat spleen assessed as ng equivalent of CS-1036 at 5 mg/kg, po after 168 hrs by liquid scintillation counting; format: ADME, organism-based
Thymus = experiment: Drug uptake in albino F344/DuCrlCrlj rat thymus assessed as ng equivalent of CS-1036 at 5 mg/kg, po after 72 hrs by liquid scintillation counting; format: ADME, organism-based
Zone of skin = experiment: Drug uptake in albino F344/DuCrlCrlj rat skin assessed as ng equivalent of CS-1036 at 5 mg/kg, po after 24 hrs by liquid scintillation counting; format: ADME, organism-based
[25] = Drug uptake in albino F344/DuCrlCrlj rat fat assessed as ng equivalent of CS-1036 at 5 mg/kg, po after 168 hrs by liquid scintillation counting; format: ADME, organism-based, Adipose tissue
Method in brief: (§1)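 Male F344/DuCrlCrlj rats (bought at 7 weeks, acclimatized 5–6 days; 159–167 g; n = 3 per time point) received a single oral dose of [14C]CS-1036 at 5 mg/kg. White adipose tissue was collected after abdominal aortic bleeding at 1, 4, 8, 24, 72, 168 or 336 h. Samples were counted by LSC with external-standard efficiency correction. Results were converted to ng equivalents per g from specific activity and sample weight.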

[26] = Drug uptake in albino F344/DuCrlCrlj rat fat assessed as ng equivalent of CS-1036 at 5 mg/kg, po after 4 hrs by liquid scintillation counting; format: ADME, organism-based, Adipose tissue; method in brief: as §1

In the case of C[C@H]1O[C@@H](O[C@H]2[C@H](O)[C@@H](O)[C@@H](O[14C@H]3[14C@H](O)[14CH2]N[14C@@H]3[14CH2]O)O[C@@H]2CO)[C@H](O)[C@@H](O)[C@@H]1O, the Radiolabel recovery (Spleen [1]) is reported as 19.5 ngequiv/g, the Radiolabel recovery (Kidney [2]) is reported as 12 ngequiv/g and the Radiolabel recovery [3] is reported as 2.5 ngequiv/g. The Radiolabel recovery [4] was 6.8 ngequiv/g, the Radiolabel recovery (Adrenal gland) was 8.2 ngequiv/g and the Radiolabel recovery (Pancreas [5]) was 11.2 ngequiv/g. It also gave a Radiolabel recovery (Liver [6]) of 346 ngequiv/g, a Radiolabel recovery (Stomach) of 5.1 ngequiv/g and a Radiolabel recovery [7] of 520 ngequiv/g. It also gave a Radiolabel recovery (Small intestine [8]) of 41.3 ngequiv/g, a Radiolabel recovery [9] of 4.5 ngequiv/g and a Radiolabel recovery (Spleen [10]) of 2.83 ngequiv/g. It also gave a Radiolabel recovery (Blood) of 35.7 ngequiv/ml, a Radiolabel recovery [11] of 16.5 ngequiv/g and a Radiolabel recovery (Spleen [12]) of 65.6 ngequiv/g. It also gave a Radiolabel recovery [13] of 22.3 ngequiv/g, a Radiolabel recovery (Aorta) of 6.8 ngequiv/g and a Radiolabel recovery [14] of 34.9 ngequiv/g. It also gave a Radiolabel recovery (Small intestine [15]) of 1.92 ngequiv/g, a Radiolabel recovery (Kidney [16]) of 520 ngequiv/g and a Radiolabel recovery (Heart) of 36 ngequiv/g. The Radiolabel recovery (Large intestine) was 9.86 ngequiv/g, the Radiolabel recovery (Liver [17]) was 60 ngequiv/g and the Radiolabel recovery [18] was 17.4 ngequiv/g. It also gave a Radiolabel recovery (Pancreas [19]) of 5.8 ngequiv/g, a Radiolabel recovery [20] of 40.8 ngequiv/g and a Radiolabel recovery (Kidney [21]) of 102 ngequiv/g. The Radiolabel recovery [22] was 9.2 ngequiv/g, the Radiolabel recovery (Liver [23]) was 193 ngequiv/g and the Radiolabel recovery (Spleen [24]) was 6.2 ngequiv/g. The Radiolabel recovery (Thymus) was 6.6 ngequiv/g, the Radiolabel recovery (Zone of skin) was 8.2 ngequiv/g and the Radiolabel recovery [25] was 64 ngequiv/g. The Radiolabel recovery [26] was 1.74 ngequiv/g.
